Bioassay records as filed in PubChem BioAssay.
ASAP1 inh: inhibitors of human ASAP1 ArfGAP activity; Q9ULH1; ASAP1-stimulated ARF1 GTP hydrolysis, GDP FP detection; inhibition, % at 16.5 µM; 0.19% of 360,000 active
MBD2 DNA inh: blocks human MBD2 binding to methylated DNA; inhibition, % at 4.4 µM; 0.31% of 370,000 active; TR-FRET, MBD2 binding to methylated oligonucleotide; Q9UBB5; AID 686964; in the data active = inhibition above about 13%
Target sequence (Q9UBB5 whole entry, looked up): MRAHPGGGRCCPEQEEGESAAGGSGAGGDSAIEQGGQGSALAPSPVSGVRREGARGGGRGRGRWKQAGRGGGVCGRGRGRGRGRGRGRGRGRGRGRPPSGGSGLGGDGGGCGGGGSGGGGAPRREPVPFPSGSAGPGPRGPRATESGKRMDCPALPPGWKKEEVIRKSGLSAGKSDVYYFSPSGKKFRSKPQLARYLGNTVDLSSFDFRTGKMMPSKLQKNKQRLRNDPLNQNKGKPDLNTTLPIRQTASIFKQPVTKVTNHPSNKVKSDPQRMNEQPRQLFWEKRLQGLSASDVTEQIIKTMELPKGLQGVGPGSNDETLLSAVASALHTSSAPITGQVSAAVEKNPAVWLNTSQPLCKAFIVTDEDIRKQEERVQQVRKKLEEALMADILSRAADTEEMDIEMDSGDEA
LEDGF integ inh: blocks HIV-1 LEDGF/p75-dependent DNA integration | TR-FRET IN-LEDGF/p75 DNA integration, Eu/Cy5 | inhibition, % at 3.7 µM | 0.64% of 370,000 active | AID 743269;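 active = inhibition above the screen-wide mean plus 3 SD, cut at about 13% in these data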;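 note: signal is the Cy5 over europium emission ratio at 671 and 618 nm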
ARFGAP1 inh: rat ARFGAP1 inhibition; Q62848; Arfgap1-stimulated ARF1 GTP hydrolysis, GDP FP detection; inhibition, % at 16.5 µM; 0.26% of 360,000 active; AID 651572;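 active = inhibition above a per-plate limit, mean inhibition of low control wells plus 3 SD, cut at about 25% in these data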
Target sequence (Q62848 1-136 limits assumed): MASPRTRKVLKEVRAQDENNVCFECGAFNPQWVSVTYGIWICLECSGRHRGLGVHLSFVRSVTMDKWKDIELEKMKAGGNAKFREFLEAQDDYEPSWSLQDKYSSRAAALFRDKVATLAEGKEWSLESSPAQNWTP
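Assay system: purified rat His6-Arfgap1 residues 1-136 (GAP domain); Reagent: human Δ17 ARF1 bound to GTP; Dosing: 16.5 µM single point, 1.26% DMSO; Times: GTP hydrolysis reaction 2 h at 25 °C; Signal: FP, GDP Alexa 633 tracer displaced from anti-GDP antibody, 620/688 nm; Measure: % inhibition from polarization.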
UHRF1 MBD2 ctr: blocks human UHRF1 binding to methylated DNA | Q96T88 | UHRF1 binding to methylated oligo, TR-FRET | inhibition, % at 4.4 µM | 0.75% of 370,000 active | AID 687016; in the data active = inhibition above about 21%;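 note: UHRF1 SRA domain binding a hemimethylated CpG hairpin DNA probe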
TDP2 inh: blocks human TDP2 phosphodiesterase activity; O95551; recombinant TDP2, T5PNP hydrolysis, p-nitrophenol absorbance 415 nm; inhibition, % at 12.8 µM; 0.34% of 370,000 active; AID 720702;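 active = inhibition above the mean of all tested compounds plus 3 SD, set per campaign, cut at about 25% in these data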
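System: recombinant human TDP2 / Amount: 120 nM TDP2 per well / Also added: 5 mM T5PNP chromogenic substrate / Doses: 12.8 µM single point, 1% DMSO / Incubation: 2 h at 37 °C / Detection: p-Nitrophenol epi absorbance / Evaluation: % inhibition relative to enzyme-containing and enzyme-free wells / Repeats: singlicate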
TDP2 inh conf: human TDP2 inhibition, confirmation; recombinant human TDP2, absorbance read-out; 22% of 1,100 active; inhibition, % at 12.8 µM; AID 743263; shares compounds with TDP2 inh
Each line names hits and unclear results; the compound was inactive in the other large screens (follow-up assays come after a bar, where shown). Shown are actives, neighbours in structure and some others; about 2% of the full set was active somewhere. Cut-off read from the data, not from the text of the source, unless noted: active = inhibition above about 25%; inactive = the rest.

O=C(Nc1c(-c2ccc3c(c2)OCO3)[nH][nH]c1=O)c1ccc2c(c1)OCO2	TDP2 inh 48 | TDP2 inh conf 67
O=[N+]([O-])c1ccc(Nc2ccccc2)c2nonc12	TDP2 inh 26 | TDP2 inh conf inactive
Cc1cc(=O)n(-c2ccccc2Cl)[nH]1	TDP2 inh 59 | TDP2 inh conf inactive
C=CCN1C(=O)[C@H](CC(=O)N2CCCCC2)[C@@]2(C(=O)OCC)CCCC=C12	none (no result: ASAP1 inh, ARFGAP1 inh)
COc1ccc2c(c1)CNC2CS(=O)(=O)NC1CCCC1 (centres undefined)	none (no result: ASAP1 inh, ARFGAP1 inh)
COc1cc(CNCc2ccc(Br)cc2)cc(OC)c1	TDP2 inh 25 | TDP2 inh conf inactive
Cc1ccc(-n2c3nc(=O)[nH]c(=O)c-3cc3cc([N+](=O)[O-])ccc32)cc1	TDP2 inh 46 | TDP2 inh conf 41
Cc1ccc(-n2c(SCC(=O)c3ccc(F)cc3)nnc2-c2cnccn2)cc1	none (no result: ASAP1 inh, ARFGAP1 inh)
Oc1ccc(C2=NNC(c3ccc(O)cc3)=NN2)cc1	TDP2 inh 28 | TDP2 inh conf inactive
CCOC(=O)N1CCN(C2=C(NS(=O)(=O)c3ccc(C)cc3)C(=O)c3ccccc3C2=O)CC1	LEDGF integ inh 15, TDP2 inh 42 | TDP2 inh conf 32
COC1=C[C@H](C(=O)NCc2ccccn2)[C@@]2(C)Cc3ccccc3[C@H]2CC1=O	none (no result: ASAP1 inh, ARFGAP1 inh)
Cc1cc(C)c(OCCOCCN2CCN(C)CC2)c(Cl)c1	TDP2 inh 29 | TDP2 inh conf inactive
COc1ccc(C(=O)NCC(O)CN2CCOCC2)cc1[N+](=O)[O-] (centres undefined)	TDP2 inh 25 | TDP2 inh conf inactive
O=C(CCOc1ccccc1)Nc1ccccc1	none
CCOC(=O)c1c(-c2ccc(Cl)cc2)csc1NC(=O)CNCc1ccco1	TDP2 inh 32 | TDP2 inh conf inactive
COc1ccccc1C(=O)NC1CCCCN(Cc2ccccc2C)C1=O (centres undefined)	none (no result: ASAP1 inh, ARFGAP1 inh)
CN1C2CCC1CC(N(CCc1ccccc1)C(=O)c1ccc(Cl)cc1)C2 (centres undefined)	TDP2 inh 28 | TDP2 inh conf inactive
Cc1ccc(S(=O)(=O)NC(=O)Nc2ccc(F)c(F)c2)cc1	none
Clc1ccc2nc(CNc3nc(N4CCOCC4)nc4c3ncn4-c3ccsc3)[nH]c2c1	none (no result: ASAP1 inh, ARFGAP1 inh)
C=CCN1C(=O)[C@@H](CC(=O)NCCCC)[C@]2(C(=O)OCC)CCCCC/C=C/12	none (no result: ASAP1 inh, ARFGAP1 inh)
CCC1CCCCN1C(=O)CNCC1CCCO1 (centres undefined)	TDP2 inh 33 | TDP2 inh conf inactive
CC(C)c1cc(C(C)C)c(S(=O)(=O)N2CCCC(C(=O)N3CCN(Cc4ccccc4)CC3)C2)c(C(C)C)c1 (centres undefined)	none (no result: ASAP1 inh, ARFGAP1 inh)
O=C(N[C@@H]1CCCc2c1cnn2-c1ccc(F)cc1F)c1ccccn1	none (no result: ASAP1 inh, ARFGAP1 inh)
COC(=O)C[C@@H]1CC[C@@H](NC(=O)NC2CCCC2)[C@@H](CO)O1	none
COc1cc(CNCc2ccc(OC)cc2OC)cc(OC)c1	none
CC1CCN(C2CCN(C(=O)c3ccccc3F)CC2)CC1	TDP2 inh 28 | TDP2 inh conf inactive
Cc1ccc(C)c(S(=O)(=O)NCc2ccc(C(=O)N3CCOCC3)cc2)c1	TDP2 inh 25 | TDP2 inh conf inactive
CC1=C(C(=O)OC(C)C)C2(O)C(=O)c3ccccc3C2(O)N1 (centres undefined)	TDP2 inh 44 | TDP2 inh conf inactive
COc1ccc(CN2CCN(Cc3ccco3)CC2)c(OC)c1	TDP2 inh 27 | TDP2 inh conf inactive
CN1/C(=C/C2CC(=O)N(c3cccc4ccccc34)C2=O)C(C)(C)c2ccccc21 (centres undefined)	none
Cc1ccccc1NC(=O)c1ccccc1NC(=O)c1cccs1	TDP2 inh 27 | TDP2 inh conf inactive
c1ccc(Nc2cc(Nc3ccccc3)[nH]n2)cc1	TDP2 inh 75 | TDP2 inh conf inactive
CCOC(=O)[C@H]1[C@H]2COc3ccccc3[C@@H]2N2C(=O)c3ccc(C)cc3NC(=O)[C@@]12C	none
Cc1ccc(SCCC(=O)NC2CC2)cc1	none
CCOC(=O)[C@]12CCCC=C1N(CCCOC)C(=O)[C@@H]2CC(=O)NCc1ccc(C)o1	none (no result: ASAP1 inh, ARFGAP1 inh)
CCCCOC(=O)C1=C(C)NC2(O)c3ccccc3C(=O)C12O (centres undefined)	TDP2 inh 61 | TDP2 inh conf 25
COc1ccc2c(CCN3C(=O)c4ccccc4C3=O)c(-c3c(CCN4C(=O)c5ccccc5C4=O)c4ccccc4n3C(=O)OC(C)(C)C)[nH]c2c1	none (no result: ASAP1 inh, ARFGAP1 inh)
COC(=O)/C=C1/SC(=NC(=O)c2ccc(Cl)cc2)NC1=O	TDP2 inh 25 | TDP2 inh conf inactive
O=C(Nc1c(-c2ccccc2)[nH][nH]c1=O)c1cccc(C(F)(F)F)c1	TDP2 inh 26 | TDP2 inh conf inactive
COc1cccc(C(C[N+](=O)[O-])c2c(C)[nH]n(-c3ccccc3)c2=O)c1 (centres undefined)	TDP2 inh 28 | TDP2 inh conf inactive
CCN1CCN(C(C)C(=O)NC2CCCCC2)CC1 (centres undefined)	TDP2 inh 27 | TDP2 inh conf inactive
CC(=O)Nc1ccc(S(=O)(=O)NC2=C(N3CCN(c4ccc(F)cc4)CC3)C(=O)c3ccccc3C2=O)cc1	TDP2 inh 36 | TDP2 inh conf 30
CCOC(=O)C(C(=O)Nc1ccccn1)C1CCCCC1 (centres undefined)	none
Cc1ccccc1NC(=O)CN1CCN(C)CC1	TDP2 inh 36 | TDP2 inh conf inactive
COC(=O)C1CCN(C(=O)C2CC(=O)N(c3ccc(OC)cc3)C2c2ccc(OC)cc2)CC1 (centres undefined)	none (no result: ASAP1 inh, ARFGAP1 inh)
O=C(Nc1ccc(S(=O)(=O)Nc2ncccn2)cc1)c1ccccc1Br	TDP2 inh 26 | TDP2 inh conf inactive
Cn1nccc1C(=O)N1CCC(Cc2ccccc2)CC1	TDP2 inh 45 | TDP2 inh conf inactive
COC(=O)c1cc(-c2ccc(Oc3ccccc3)cc2)c(=O)n2c1CCC2	none (no result: ASAP1 inh, ARFGAP1 inh)
CC1CCN(C(=O)Cn2c(SCC(=O)Nc3nccs3)nc3ccccc32)CC1	TDP2 inh 30 | TDP2 inh conf inactive
O=C(Nc1c(-c2ccccc2)[nH][nH]c1=O)c1ccccc1	TDP2 inh 35 | TDP2 inh conf inactive
CCOc1ccc2noc3c2c1C(=O)c1ccccc1-3	TDP2 inh 39 | TDP2 inh conf 34
CCc1cc(-c2nnn(CCC3COCCO3)c2CC)ccc1-c1cn(CCc2c[nH]c3ccccc23)nn1 (centres undefined)	none
O=C(NCC(c1ccccc1)c1ccccc1)[C@H](Cc1ccccc1)NC1(C(=O)NC2CCCCC2)CCCCCC1	none (no result: ASAP1 inh, ARFGAP1 inh)
CCC(=O)Nc1ccc2c(c1)C(=O)N(C)[C@@H]1CC[C@@H](CC(=O)OC)O[C@H]1CO2	none (no result: ASAP1 inh, ARFGAP1 inh)
